The results in this text go back to ChEMBL document CHEMBL1122004, “alpha-Adrenergic agents. 2. Synthesis and alpha 1-agonist activity of 2-aminotetralins” (J Med Chem, 1982).

Test [1] addresses Adrenergic receptor alpha-1 (Homo sapiens) (UniProt P35348+P25100+P35368). Description: Dissociation constant for Alpha-1-adrenergic receptor was determined before and after addition of phentolamine. Particulars: Oryctolagus cuniculus. In outline:
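Rabbit ear artery with cocaine 2×10^-6 g/mL. After cumulative NE and test-drug curves and washout, phentolamine 10^-7 M is superfused for 30 min of equilibration. NE and test-drug curves are then repeated. K_B for phentolamine = [phentolamine]/((EC50 with phentolamine / EC50 without) − 1).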

Test [2] in a line: Alpha-1 adrenergic receptor activation causing vasoconstriction in the isolated rabbit ear artery. The format is functional, tissue-based. The following applies: Oryctolagus cuniculus. In outline: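 Isolated rabbit ear artery segments with cocaine 2×10^-6 g/mL present throughout to block neuronal uptake. A cumulative norepinephrine curve (10^-8 to 3×10^-6 M) is run first to set the maximum response. After washout, a cumulative test-drug curve is run, stepping concentration once the response is stable. EC50 = concentration giving 50% of the NE maximum.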

A value given as a limit tells only on which side of the number the result lay.

By EC50 is commonly meant the concentration at which the effect is half-maximal. A higher EC50 goes with a need for much substance. `COc1cccc2c1CCC(N)C2` (stereo not drawn): the Kb in test [1] is 7 nM. In addition, in test [2], a half-maximal response (EC50) required 2200 nM.

`CCNC1CCc2c(OC)ccc(I)c2C1` (stereo not drawn): the Kb in test [1] was 12 nM. Besides, in test [2], the EC50 came out at 64 nM.

`COc1ccc(OC)c(C(O)C(C)N)c1` (stereo not drawn) [METHOXAMINE]: the Kb in test [1] is 11 nM. In addition, in test [2], the response was half-maximal at 720 nM (EC50).

On to `CCNC1CCc2c(SC)ccc(OC)c2C1` (stereo not drawn), for which the EC50 in test [2] is 26 nM.

In test [2], `Cc1ccc(C)c2c1CCC(N)C2` (stereo not drawn) yielded an EC50 of 10000 nM.

As for `COc1cc2c(cc1OC)CC(N)CC2` (stereo not drawn), the EC50 in test [2] is more than 10000 nM.

Take `CCNC1CCc2ccc(OC)c(OC)c2C1` (stereo not drawn): the EC50 in test [2] was more than 10000 nM.

Compound `NC1CCc2ccccc2C1` (stereo not drawn) had an EC50 in test [2] of more than 30000 nM.

The compound `COc1ccc(OC)c2c1CCC(N(C)C)C2` (stereo not drawn) registered a Kb in test [1] of 15 nM. In test [2], this compound displayed an EC50 of 81 nM.

On to `CCNC1CCc2c(N)ccc(OC)c2C1` (stereo not drawn), for which a half-maximal effect in test [2] (EC50) was put at 5300 nM.

Take `CCNC1CCc2c(OC)ccc(Cl)c2C1` (stereo not drawn): the Kb in test [1] came out at 14 nM. In test [2], this compound displayed an EC50 of 64 nM.

`CCNC1CCc2c(Sc3ccccc3)ccc(OC)c2C1` (stereo not drawn) showed an EC50 in test [2] of 700 nM.

`CCCNC1CCc2c(OC)ccc(OC)c2C1` (stereo not drawn) returned a Kb in test [1] of 18 nM. Also, in test [2], the response was half-maximal at 1100 nM (EC50).

`CNC1CCc2c(OC)ccc(OC)c2C1` (stereo not drawn) had a Kb in test [1] of 11 nM. For the same compound, a half-maximal effect in test [2] (EC50) was put at 86 nM.

In the case of `COc1ccc(Cl)c2c1CCC(N)C2` (stereo not drawn), in test [1], the Kb came out at 13 nM. Also, the response in test [2] was half-maximal at 230 nM (EC50).

Take `COc1ccc(OC)c2c1CCC(N)C2` (stereo not drawn): the Kb in test [1] worked out at 6 nM. In addition, the EC50 in test [2] stood at 120 nM.

As for `CCNC1CCc2c(OC)ccc(SC)c2C1` (stereo not drawn), the Kb in test [1] is 16 nM. Moreover, the 50% effective concentration (EC50) in test [2] was 140 nM.

As to `CCNC1CCc2c(OC)ccc(OC)c2C1` (stereo not drawn), the Kb in test [1] is 8 nM. In test [2], this compound had an EC50 of 81 nM.

The compound `COc1ccc(SC)c2c1CC(N(C)C)CC2` (stereo not drawn) gave a Kb in test [1] of 9 nM. The compound further came in with an EC50 in test [2] of 14 nM.

For the compound `CCNC1CCc2c(I)ccc(OC)c2C1` (stereo not drawn), the Kb in test [1] came to 11 nM. The EC50 in test [2] came to 21 nM.

For the compound `COc1cccc2c1CC(N)CC2` (stereo not drawn), the Kb in test [1] is 12 nM. This compound displayed an EC50 in test [2] of 1700 nM.

As to `COc1ccc(SC)c2c1CC(N)CC2` (stereo not drawn), the Kb in test [1] is 5 nM. This compound had a half-maximal effective concentration (EC50) in test [2] of 12 nM.

The compound `NC[C@H](O)c1ccc(O)c(O)c1` [NOREPINEPHRINE] showed a concentration giving a half-maximal response (EC50) in test [2] of 150 nM.
